The subject of one assay is HeLa. In words: Cytotoxicity against human HeLa cells by MTT assay. In kind it is functional, cell-based. The method in brief: (§1)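 MTT read-out measured on a microplate reader, with IC50 derived for each of the five lines (BGC-823, HepG2, H460, HeLa, HCT-116). Adriamycin was the positive control.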
(In general: Formazan colour is commonly taken as a measure of viable cells.)

The test system of another assay is Bacillus subtilis. In words: Antimicrobial activity against Bacillus subtilis ATCC 6633 by micro broth dilution method. The assay is classed as functional. The essentials: (§2)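 Bacterial panel run against B. subtilis ATCC 6633 and S. aureus ATCC 25923. Read-out is minimal inhibitory concentration (MIC), reported as the mean of three independent experiments. Ciprofloxacin served as the reference antibacterial.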

A short description of assay [1]: Cytotoxicity against human BGC823 cells by MTT assay. The assay is classed as functional, cell-based. Particulars: BGC-823. The essentials: as §1
The nature of assay [2]: Cytotoxicity against human H460 cells by MTT assay. In kind it is functional, cell-based. Particulars: NCI-H460. The method in brief:
as §1

A further assay concerns HCT-116. Put plainly: Cytotoxicity against human HCT116 cells by MTT assay. In kind it is functional, cell-based. The method in brief: as §1
The test system of another assay is HepG2. Put plainly: Cytotoxicity against human HepG2 cells by MTT assay. The assay is classed as functional, cell-based.
Another assay has as its system Staphylococcus aureus. Put plainly: Antimicrobial activity against Staphylococcus aureus ATCC 25923 by micro broth dilution method. In kind it is functional. The essentials: as §2
In another assay the test system is Aspergillus niger. In words: Antimicrobial activity against Aspergillus niger ATCC 1015 by micro broth dilution method. In kind it is functional. The essentials: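 Antifungal MIC against A. niger, reported as the mean of three independent experiments. Amphotericin B served as the reference antifungal.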
A further assay concerns Escherichia coli. In words: Antimicrobial activity against Escherichia coli ATCC 25922 by micro broth dilution method. The assay is classed as functional, organism-based. The method in brief:
(§3)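 Endpoint is the minimal inhibitory concentration (MIC), reported as the mean of three independent experiments. Reference drugs were ciprofloxacin for the bacteria and amphotericin B for the fungi. E. coli ATCC 25922 and P. aeruginosa ATCC 27853 were tested in a panel with B. subtilis ATCC 6633 and S. aureus ATCC 25923.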

The next assay deals with Candida albicans. In words: Antimicrobial activity against Candida albicans ATCC 10231 by micro broth dilution method. In kind it is functional. The essentials: as §3
Background: Broth dilution looks for growth in wells or tubes with falling amounts of substance.

The test system of a further assay is Pseudomonas aeruginosa. In words: Antimicrobial activity against Pseudomonas aeruginosa ATCC 27853 by micro broth dilution method. The assay is classed as functional, organism-based. The method in brief: as §3

Each structure is given as a SMILES string. ≈ marks a conversion by molar mass, not a printed value. Calls of active or inactive are those of the source. The rule behind the calls is not given here.

As to `CC(=O)C(C)CCCCc1cc(O)c(C)c(=O)o1` (centres undefined), the IC50 (with HeLa; in assay [1]; in assay [2]; with HCT-116; in the assay on HepG2) was > 200 µM in each case. Further, the outcome in the assay on Bacillus subtilis, in the assay with Aspergillus niger, with Escherichia coli, in the assay with Candida albicans and with Pseudomonas aeruginosa was inactive. For the same compound, the minimal inhibitory concentration (MIC) with Staphylococcus aureus was 128 µg/mL (≈ 507 µM).

In the case of `Cc1c(O)cc(CCCCC(C)(C)O)oc1=O`, the IC50 (in the assay on HeLa; in [1]; in assay [2]; with HCT-116; in the assay on HepG2) was > 200 µM each time. The outcome in the assay on Bacillus subtilis, in the assay on Staphylococcus aureus, in the assay on Aspergillus niger, with Escherichia coli, in the assay on Candida albicans and in the assay on Pseudomonas aeruginosa was inactive.

With `COc1cccc2c1C(=O)c1c(O)c3c(c(O)c1C2=O)C[C@@](O)(C(=O)CO)C[C@@H]3O[C@H]1C[C@H](N)[C@H](O)[C@H](C)O1` [DOXORUBICIN], the IC50 amounted to 0.97 µM in the assay with HeLa, 1.48 µM in assay [1], 0.98 µM in [2] and 1.38 µM in the assay with HCT-116.

For the compound `C[C@@H]1[C@H](O)[C@@H](C)/C=C/C=C/C=C/C=C/C=C/C=C/C=C/[C@H](O[C@@H]2O[C@H](C)[C@@H](O)[C@H](N)[C@@H]2O)C[C@@H]2O[C@](O)(C[C@@H](O)C[C@@H](O)[C@H](O)CC[C@@H](O)C[C@@H](O)CC(=O)O[C@H]1C)C[C@H](O)[C@H]2C(=O)O` [AMPHOTERICIN B], in the assay on Aspergillus niger, the MIC was determined as 1 µg/mL (≈ 1.08 µM).

Regarding `Cc1c(O)cc(CCCCC(C)C)oc1=O`, the IC50 (in the assay with HeLa; in assay [1]; in assay [2]; in the assay on HCT-116; with HepG2) was > 200 µM in each case. Besides, the MIC in the assay with Bacillus subtilis and in the assay with Staphylococcus aureus was 4 µg/mL (≈ 17.8 µM) throughout. The result in the assay on Aspergillus niger, in the assay with Escherichia coli, with Candida albicans and in the assay with Pseudomonas aeruginosa was inactive.

With `Cc1c(O)cc(CCCCC(C)[C@H](C)O)oc1=O` (some centres undefined), the IC50 (with HeLa; in assay [1]; in assay [2]; in the assay on HCT-116; with HepG2) was > 200 µM in each case. Further, the MIC against Bacillus subtilis and against Staphylococcus aureus was 128 µg/mL (≈ 503 µM) in each case. Also, the result with Aspergillus niger, in the assay on Escherichia coli, in the assay with Candida albicans and in the assay on Pseudomonas aeruginosa was inactive.

In the case of `O=C(O)c1cn(C2CC2)c2cc(N3CCNCC3)c(F)cc2c1=O` [CIPROFLOXACIN], the MIC against Bacillus subtilis turned out to be 0.12 µg/mL (≈ 0.362 µM); against Staphylococcus aureus, 0.5 µg/mL (≈ 1.51 µM).

In the case of `CCC(C)CCCCc1cc(O)c(C)c(=O)o1` (centres undefined), the IC50 (in the assay on HeLa; in assay [1]; in assay [2]; in the assay on HCT-116; with HepG2) was > 200 µM throughout. For the same compound, the MIC in the assay on Bacillus subtilis and against Staphylococcus aureus was 16 µg/mL (≈ 67.1 µM) in each case. Also, the outcome in the assay with Aspergillus niger, with Escherichia coli, in the assay with Candida albicans and in the assay with Pseudomonas aeruginosa was inactive.

`COc1cc(CCCCC(C)(C)O)oc(=O)c1C`: the IC50 (in the assay on HeLa; in [1]; in assay [2]; in the assay with HCT-116; in the assay with HepG2) was > 200 µM each time. Also, the outcome in the assay on Bacillus subtilis, in the assay on Aspergillus niger, with Escherichia coli, with Candida albicans and with Pseudomonas aeruginosa was inactive. The minimal inhibitory concentration (MIC) in the assay with Staphylococcus aureus came to 128 µg/mL (≈ 503 µM).

With `Cc1c(O)cc(CCCC(C)C)oc1=O`, the IC50 (in the assay on HeLa; in assay [1]; in assay [2]; in the assay on HCT-116; with HepG2) was > 200 µM throughout. Further, the MIC is 32 µg/mL (≈ 152 µM) in the assay on Bacillus subtilis and 8 µg/mL (≈ 38 µM) against Staphylococcus aureus. In addition, the outcome in the assay on Aspergillus niger, in the assay with Escherichia coli, with Candida albicans and in the assay with Pseudomonas aeruginosa was inactive.

By IC50 is commonly meant the concentration needed to halve the response being measured. One may read the MIC as the lowest concentration that inhibits growth of the organism.

(Values after ChEMBL document CHEMBL3085692, “Violapyrones A-G, α-pyrone derivatives from Streptomyces violascens isolated from Hylobates hoolock feces” (J Nat Prod, 2013).)
